Common to all, as to format: functional
The species named for assay [1] is Rattus norvegicus. Kind of assay: In vitro inhibitory concentration that relaxes KCL induced contraction in rat detrusor strips by 50%. Conditions: Rattus norvegicus. The procedure, abridged: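 Female Sprague-Dawley rat (250-350 g) detrusor strips, 4-5 mm by 10 mm, pretensioned 0.25-0.5 g in a tissue bath and contracted with an additional 15 mM KCl. Compounds added as cumulative concentrations to steady state. Contractility measured as 5 min area under the contraction curve per concentration; IC50 is the concentration relaxing KCl-induced contraction by 50%. Glyburide added at end.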

Assay [2] deals with Rattus norvegicus. Briefly: compound was evaluated in vivo for maximum % change in MAP in normotensive rat model after oral administration of a dose of 30 mg/kg. Put shortly: (§1)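 Normotensive rats given test compound orally in a separate group from the efficacy animals. Mean arterial pressure and heart rate recorded after dosing, with maximum % change in MAP from initial values reported. ED20 is the oral dose causing a 20% drop in MAP.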

Assay [3] relates to Rattus norvegicus. Kind of assay: Compound was evaluated in vivo for the % change in the frequency of spontaneous bladder contractions in the rat after oral administration of a dose of 10 mg/kg.
Assay [4] relates to Rattus norvegicus. Kind of assay: compound was evaluated in vivo for maximum % change in MAP in normotensive rat model after oral administration of a dose of 10 mg/kg. The procedure, abridged:
as §1

A word on the IC50: it is the concentration needed to halve the response being measured. Higher therefore signals lower potency.

`CC(/N=c1\c(O)c(O)\c1=N/c1ccc(C#N)cc1)C(C)(C)C` (stereo unspecified) gave an IC50 in the assay filed under Rattus norvegicus [1] of 520 nM. Moreover, the Change in the assay with Rattus norvegicus [2] was 8%; with Rattus norvegicus [3], -83%.

Consider `CC(/N=C(\NC#N)Nc1ccc(C#N)cc1)C(C)(C)C` (stereo unspecified), for which the IC50 in the assay filed under Rattus norvegicus [1] turned out to be 190 nM. Further, the values for the Change with Rattus norvegicus [4] and in the assay on Rattus norvegicus [3] were -19% and -27%, respectively.

These data come from ChEMBL document CHEMBL1132984 (J Med Chem, 2000).
